Consider nine molecules from ChEMBL document CHEMBL1142352, “Chemical resolution of +/- -calanolide A, +/- -cordatolide A and their 11-demethyl analogues” (Bioorg Med Chem Lett, 2008).

The structures appear in SMILES notation. Values after ≈ are worked out from the molar mass of the structure shown.

Series [1] relates to Vero. Put plainly: Cytotoxicity against african green monkey Vero cells at 10 uM. The series is classed as cell-based. The following applies: chlorocebus sabaeus. Summed up: (§1)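 Microtiter cytotoxicity assay run in parallel on Vero and TZM CD4+ CCR5+ cells. Serially diluted drug was applied, and viability was measured with a commercial cell viability assay. Values are reported as percent reduction in cell viability.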

Series [2] concerns Human immunodeficiency virus 1. The experiment in a line: Antiviral activity against HIV1 at 10 uM by luciferase assay. The series is classed as functional. To be noted: for inhibition at 10 µM: Human immunodeficiency virus 1. An outline of the steps:
(§2)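 Pseudotyped HIV-1 assay: drug was serially diluted from 10 µM down to 0.1 nM and tested against 100 TCID50 of HIV ADA infecting TZM CD4+ CCR5+ cells. Infection was read on day 3 post-infection as reporter luciferase activity using a commercial kit, and results are given as percent inhibition. Controls were infected cells without drug, a pseudovirus with a non-specific envelope, and an RT inhibitor.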

The subject of series [3] is Vero. Put plainly: Cytotoxicity against african green monkey Vero cells at 1.0 uM. It counts as cell-based. The following applies: chlorocebus sabaeus. An outline of the steps:
as §1

In series [4] the test system is Human immunodeficiency virus 1. Put plainly: Antiviral activity against HIV1 at 1.0 uM by luciferase assay. It counts as functional. To be noted: for inhibition at 1 µM: Human immunodeficiency virus 1. Summed up:
as §2

The subject of series [5] is Mycobacterium tuberculosis. The experiment in a line: Antimicrobial activity against Mycobacterium tuberculosis. The series is classed as functional.

One may read the inhibition as the drop in the measured response relative to a control, in per cent. For `Cc1cc(=O)oc2c3c(c4c(c12)OC(C)(C)C=C4)O[C@H](C)C[C@@H]3O` [(+)-11-DEMETHYL CORDATOLIDE A], the Activity in series [1] and in series [3] was 0% in each case. The inhibition at 10 µM in series [2] is 0%. The molecule further yielded an inhibition at 1 µM in series [4] of 0%.
Consider `CCCc1cc(=O)oc2c3c(c4c(c12)OC(C)(C)C=C4)O[C@@H](C)C[C@H]3O` [(-)-11-DEMETHYL CALANOLIDE A], for which the Activity in series [1] and in series [3] was 0% throughout. The molecule also returned an inhibition at 10 µM in series [2] of 0%. The same molecule had an inhibition at 1 µM in series [4] of 0%.
What is called MIC is the lowest concentration that inhibits growth of the organism. As usually defined, the Inhibition is how much of the control response was suppressed. Take `CCCc1cc(=O)oc2c3c(c4c(c12)OC(C)(C)C=C4)O[C@H](C)[C@@H](C)[C@@H]3O` [CALANOLIDE A]: the MIC in series [5] was 3.13 mg/L (≈ 8.45 µM). The Activity came to 6% in series [1] and 1% in series [3]. For the same molecule, in series [2], the Inhibition amounted to 98%. The molecule further returned an inhibition at 1 µM in series [4] of 86%.
On to `Cc1cc(=O)oc2c3c(c4c(c12)OC(C)(C)C=C4)O[C@@H](C)C[C@H]3O` [(-)-11-DEMETHYL CORDATOLIDE A], for which the Activity in series [1] and in series [3] was 0% in each case. For the same molecule, at 10 µM the inhibition in series [2] was 0%. Moreover, the inhibition at 1 µM in series [4] was 0%.
For the molecule `CCCc1cc(=O)oc2c3c(c4c(c12)OC(C)(C)C=C4)O[C@H](C)C[C@@H]3O` [(+)-11-DEMETHYL CALANOLIDE A], the Activity in series [1] was determined as 54%; in series [3], 0%. Besides, testing at 10 µM in series [2] gave an inhibition of 98%. In series [4], this molecule had an inhibition at 1 µM of 75%.
The matching figures for `Cc1cc(=O)oc2c3c(c4c(c12)OC(C)(C)C=C4)O[C@@H](C)[C@H](C)[C@H]3O` [(-)-CORDATOLIDE A]: 0%, 0%, 0% and 0%.
The matching figures for `CCCc1cc(=O)oc2c3c(c4c(c12)OC(C)(C)C=C4)O[C@@H](C)[C@H](C)[C@H]3O` [(-)-CALANOLIDE A]: 0%, 0%, 97% and 67%.
As for `Cc1cc(=O)oc2c3c(c4c(c12)OC(C)(C)C=C4)O[C@H](C)[C@@H](C)[C@@H]3O` [(+)-CORDATOLIDE A], the Activity in series [1] and in series [3] was 0% throughout. Also, in series [2], testing at 10 µM gave an inhibition of 85%. In series [4], this molecule came in with an inhibition at 1 µM of 44%.
For the molecule `CCCc1cc(=O)oc2c3c(c4c(c12)OC(C)(C)C=C4)O[C@H](C)[C@@H](C)[C@@H]3O` (racemic) [CALANOLIDE A], the Activity in series [1] and in series [3] was 0% in each case. For the same molecule, the inhibition at 10 µM in series [2] was found to be 97%. Also, the Inhibition in series [4] is 81%.
